Article PMC10424182 (Journal of Medicinal Chemistry, 2023)
Like-named read-outs stand apart in the source and are kept apart here.

Legend:
Type in all cases: binding
[1] = molecular target: T1, AD brain homogenates (mixed 3R/4R-tau) (Homo sapiens, UniProt P10636); experiment: Competition
[2] = molecular target: T2, PSP brain homogenates (4R-tau aggregates) (Homo sapiens, UniProt P10636); experiment: Competition
Outline: (§1)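 Post-mortem human brain homogenate in PBS pH 7.0, 100 μg tissue/mL final, with ~1 nM tritiated radioligand and unlabelled test compound at 0.1–1000 nM (0.25% DMSO final for non-Enamine compounds). Incubated 60 min at room temperature, then GF/B filtration, four PBS washes and scintillation counting. Full inhibition was taken as counts displaced by 1 μM unlabelled radioligand. Triplicates at each concentration.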

[3] = molecular target: T2, PSP brain homogenates (4R-tau aggregates); experiment: Competition; remark: listed apart in the source
Outline: as §1

[4] = molecular target: T1, AD brain homogenates (mixed 3R/4R-tau); experiment: Competition; remark: listed apart in the source
[5] = molecular target: T3, CBD brain homogenates (4R-tau aggregates) (Homo sapiens, UniProt P10636); experiment: Competition
Outline: as §1

[6] = molecular target: T1, AD brain homogenates (mixed 3R/4R-tau); experiment: Single concentration; conditions: 300 nM unlabeled compound
[7] = molecular target: T2, PSP brain homogenates (4R-tau aggregates); experiment: Single concentration; conditions: 300 nM unlabeled compound
Outline: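 A PSP homogenate (100 μg tissue/mL) was run with ~1 nM [3H]-ligand as in the Ki assay, with a single 300 nM test compound, 60 min at room temperature, then filtered and counted. 0% was specific binding with no competitor; 100% was nonspecific binding at 1 μM unlabelled radioligand. The % value is […] divided by the 0%−100% count difference, ×100. Run in triplicate.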

[8] = molecular target: T1, AD brain homogenates (mixed 3R/4R-tau); experiment: Competition; remark: listed apart in the source
[9] = molecular target: T2, PSP brain homogenates (4R-tau aggregates); experiment: Competition; remark: listed apart in the source
Outline: as §1

[10] = molecular target: T3, CBD brain homogenates (4R-tau aggregates); experiment: Competition; remark: listed apart in the source
Outline: as §1

[11] = molecular target: aggregated amyloid-beta (Aβ) in AD tissue (Homo sapiens, UniProt P05067); experiment: Competition
Outline: as §1

[12] = molecular target: T3, CBD brain homogenates (4R-tau aggregates); experiment: Competition; remark: listed apart in the source
Outline: as §1

[13] = molecular target: T2, PSP brain homogenates (4R-tau aggregates); experiment: Competition; remark: listed apart in the source
Outline: as §1

[14] = molecular target: T1, AD brain homogenates (mixed 3R/4R-tau); experiment: Competition; remark: listed apart in the source

T2 sequence (P10636 1-441 isoform P10636-8): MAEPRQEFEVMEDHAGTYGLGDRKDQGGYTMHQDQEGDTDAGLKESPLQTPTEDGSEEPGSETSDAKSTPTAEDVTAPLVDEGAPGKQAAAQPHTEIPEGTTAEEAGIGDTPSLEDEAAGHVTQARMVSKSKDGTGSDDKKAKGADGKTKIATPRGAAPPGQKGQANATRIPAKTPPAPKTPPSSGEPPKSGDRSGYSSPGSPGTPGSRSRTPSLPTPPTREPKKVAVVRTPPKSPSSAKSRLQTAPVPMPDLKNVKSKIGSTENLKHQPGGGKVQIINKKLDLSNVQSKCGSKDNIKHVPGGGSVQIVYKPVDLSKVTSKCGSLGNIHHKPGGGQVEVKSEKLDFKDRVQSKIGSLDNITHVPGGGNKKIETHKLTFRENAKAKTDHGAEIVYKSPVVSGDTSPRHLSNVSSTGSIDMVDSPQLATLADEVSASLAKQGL
T3 sequence (P10636 1-441 isoform P10636-8): as above
T1 sequence (P10636 623-758 limits assumed): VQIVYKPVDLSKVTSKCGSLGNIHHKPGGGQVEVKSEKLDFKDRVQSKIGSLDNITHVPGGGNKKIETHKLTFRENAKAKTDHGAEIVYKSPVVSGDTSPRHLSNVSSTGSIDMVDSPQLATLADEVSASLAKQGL
Chain of aggregated amyloid-beta (Aβ) in AD tissue (P05067 672-713): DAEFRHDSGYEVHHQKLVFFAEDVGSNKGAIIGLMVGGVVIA

Ki [1] [nM]	Ki [2] [nM]	Ki [3] [nM]	Ki [4] [nM]	Ki [5] [nM]	SMILES	further results
> 1000	> 1000				Fc1ccc(-c2ccc3c(c2)[nH]c2ccncc23)cn1 [Tauvid]	
15	18	> 10000	7930	1540	CNc1ccc(/C=C/C=C/c2nc3ccc(OCC(O)CF)cc3s2)cn1 (centres unmarked) [PM-PBB3, reference compound]	
12	22				Oc1cccc2sc(-c3cnc(N4CCC(O)CC4)nc3)cc12 [Compound 6]	inhibition of [^3H]1, AD tissue [6]: > 65%; inhibition of [^3H]1, PSP tissue [7]: > 65%
		250	270	210	OC1CCN(c2ncc(-c3cc4ccc(F)cc4[nH]3)cn2)CC1 [Compound 1, 1-(5-(6-fluoro-1H-indol-2-yl)pyrimidin-2-yl)piperidin-4-ol]	Ki [8]: 80 nM; Ki [9]: 95 nM; Ki [10]: 71 nM; Ki [11]: 142 ± 5 nM
		270	270	230	Fc1ccc2cc(-c3cnc(N4CCOCC4)nc3)[nH]c2c1 [Compound 21, 4-(5-(6-fluoro-1H-indol-2-yl)pyrimidin-2-yl)morpholine]	Ki [8]: 100 nM; Ki [9]: 93 nM; Ki [10]: 110 nM; Ki [11]: 62 ± 3 nM
21	22				O=C1CCN(c2ncc(-c3cc4ccccc4[nH]3)cn2)CCN1 [Compound 19]	
58	89				Fc1cc(-c2ccc3c(n2)[nH]c2ccncc23)ccn1 [PI-2620]	
745	520				OCC1CCN(c2ccc(-c3cc4cc(O)ccc4[nH]3)c(F)n2)CC1 [CBD-2115, 2-(2-fluoro-6-(4-(hydroxymethyl)piperidin-1-yl)pyridin-3-yl)-1H-indol-5-ol]	Ki [12]: 2930 nM; Ki [13]: > 10 µM; Ki [14]: 7.14 µM
96	315				Nc1c(F)ccc2cnc(-n3ccc4ccncc43)cc12 [MK-6240]	
18	18				O[C@@H]1CCN(c2ccc(-c3cc4ccc(F)cc4[nH]3)cn2)C1 [Compound 20]	
